Laboratory results: ChEMBL document CHEMBL4219151, “Piperidinyl Ureas Chemically Control Defective in Cullin Neddylation 1 (DCN1)-Mediated Cullin Neddylation” (J Med Chem, 2018)
Values after ≈ are worked out from the molar mass of the structure shown. One block for each compound: values may come before it.

Key:
[1] = Permeability of the compound at 10 uM by PAMPA; format: ADME; conditions: for Papp at 10 µM: PAMPA, read-out: permeability; for permeability: pampa, 10 µM
In short: (§1)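 Measured in triplicate within at least one experiment; values reported as mean ± standard deviation.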

[2] = Solubility of the compound at pH 7.4 after 18 hrs by UV-spectroscopy; format: physicochemical; conditions: buffer; in short: as §1
DCN1-like protein 1 = DCN1-like protein 1 (Homo sapiens, UniProt Q96GG9)
Sequence of DCN1-like protein 1 (Q96GG9 whole entry): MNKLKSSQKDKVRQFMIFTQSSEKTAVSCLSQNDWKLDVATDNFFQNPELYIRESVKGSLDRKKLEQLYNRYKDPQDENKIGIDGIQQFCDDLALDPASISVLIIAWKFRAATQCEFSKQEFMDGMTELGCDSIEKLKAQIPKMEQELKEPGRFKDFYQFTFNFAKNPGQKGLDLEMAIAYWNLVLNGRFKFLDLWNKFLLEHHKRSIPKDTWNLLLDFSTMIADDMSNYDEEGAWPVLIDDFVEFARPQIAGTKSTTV

SMILES: CCOc1cc(CN2CCC(N(Cc3ccccc3)C(=O)Nc3cccc(C(F)(F)F)c3)CC2)cc(Cl)c1O
Papp at 10 µM [1]: 110 ×10⁻⁶ cm/s
solubility at 18 h [2]: 0.4 µM (≈ 0.225 µg/mL)

SMILES: COc1cccc(NC(=O)NC2CCN(Cc3ccccc3)CC2)c1
IC50 (DCN1-like protein 1): > 67 µM

SMILES: O=C(Nc1cccc(C(F)(F)F)c1)N(Cc1ccccc1)C1CCN(CC2CC2)CC1
Papp at 10 µM [1]: > 2200 ×10⁻⁶ cm/s
solubility at 18 h [2]: 75 µM (≈ 32.4 µg/mL)
IC50 (DCN1-like protein 1): 0.21 µM

SMILES: CSc1cccc(NC(=O)NC2CCN(Cc3ccccc3)CC2)c1
IC50 (DCN1-like protein 1): > 67 µM

Papp at 10 µM [1]: < 1 ×10⁻⁶ cm/s
solubility at 18 h [2]: 1 µM (≈ 0.498 µg/mL)
SMILES: CCCCS(=O)(=O)N1CCC(N(Cc2ccccc2)C(=O)Nc2cccc(C(F)(F)F)c2)CC1

SMILES: O=C(Nc1cccc(C(F)(F)F)c1)N(Cc1ccccc1)C1CCNCC1
Papp at 10 µM [1]: > 2200 ×10⁻⁶ cm/s
solubility at 18 h [2]: 71 µM (≈ 26.8 µg/mL)
IC50 (DCN1-like protein 1): 21 µM

SMILES: O=C(Nc1cccc(C(F)(F)F)c1)N(Cc1ccccc1)C1CCN(Cc2cc[nH]n2)CC1
Papp at 10 µM [1]: > 2200 ×10⁻⁶ cm/s
solubility at 18 h [2]: 54 µM (≈ 24.7 µg/mL)
IC50 (DCN1-like protein 1): 2.4 µM

SMILES: O=C(Nc1cccc(C(F)(F)F)c1)NC1CCN(Cc2ccccc2Cl)CC1
Papp at 10 µM [1]: 830 ×10⁻⁶ cm/s
solubility at 18 h [2]: 0.3 µM (≈ 0.124 µg/mL)
IC50 (DCN1-like protein 1): 28 µM

SMILES: CC(C)(C)CCN1CCC(N(Cc2ccccc2)C(=O)Nc2cccc(C(F)(F)F)c2)CC1
Papp at 10 µM [1]: > 2200 ×10⁻⁶ cm/s
solubility at 18 h [2]: 5.8 µM (≈ 2.68 µg/mL)
IC50 (DCN1-like protein 1): 0.17 µM

Papp at 10 µM [1]: > 2200 ×10⁻⁶ cm/s
solubility at 18 h [2]: < 0.1 µM
SMILES: CCCC(=O)N1CCC(N(Cc2ccccc2)C(=O)Nc2cccc(C(F)(F)F)c2)CC1

SMILES: Cc1cccc(NC(=O)NC2CCN(Cc3ccccc3)CC2)c1
IC50 (DCN1-like protein 1): 44 µM

permeability [1]: 1700 ×10⁻⁶ cm/s
solubility at 18 h [2]: 0.7 µM (≈ 0.288 µg/mL)
SMILES: O=C(Nc1cccc(C(F)(F)F)c1)NC1CCN(Cc2cccc(Cl)c2)CC1

SMILES: O=C(Nc1cccc(C(F)(F)F)c1)N(Cc1ccccc1)C1CCN(Cc2ccc3c(c2)OCO3)CC1
Papp at 10 µM [1]: > 2200 ×10⁻⁶ cm/s
solubility at 18 h [2]: < 0.1 µM
IC50 (DCN1-like protein 1): 12 µM

SMILES: O=C(Nc1cccc(C(F)(F)F)c1)N(Cc1ccccc1)C1CCN(Cc2cccnc2)CC1
Papp at 10 µM [1]: > 2200 ×10⁻⁶ cm/s
solubility at 18 h [2]: 30 µM (≈ 14.1 µg/mL)
IC50 (DCN1-like protein 1): 20 µM

SMILES: O=C(Nc1cccc(CN2CCOCC2)c1)NC1CCN(Cc2ccccc2)CC1
Papp at 10 µM [1]: 220 ×10⁻⁶ cm/s
solubility at 18 h [2]: 75 µM (≈ 30.6 µg/mL)
IC50 (DCN1-like protein 1): > 67 µM

SMILES: CC(C)(C)CN1CCC(N(Cc2ccccc2)C(=O)Nc2cccc(C(F)(F)F)c2)CC1
IC50 (DCN1-like protein 1): 0.96 µM

SMILES: O=C(Nc1cccc(C(F)(F)F)c1)N(Cc1ccccc1)C1CCN(Cc2ccccc2)CC1
Papp at 10 µM [1]: 300 ×10⁻⁶ cm/s
solubility at 18 h [2]: 11 µM (≈ 5.14 µg/mL)

SMILES: O=C(Nc1cccc(C(F)(F)F)c1)N(Cc1ccccc1)C1CCN(Cc2nccs2)CC1
Papp at 10 µM [1]: 310 ×10⁻⁶ cm/s
solubility at 18 h [2]: 6.3 µM (≈ 2.99 µg/mL)

SMILES: CCCN1CCC(N(CCC(C)C)C(=O)Nc2cccc(C(F)(F)F)c2)CC1
permeability [1]: 1500 ×10⁻⁶ cm/s
solubility at 18 h [2]: 61 µM (≈ 24.4 µg/mL)
IC50 (DCN1-like protein 1): 2.7 µM

SMILES: O=C(Nc1cccc(C(F)(F)F)c1)N(Cc1ccccc1)C1CCN(Cc2ccc(F)cc2)CC1
Papp at 10 µM [1]: > 2200 ×10⁻⁶ cm/s
solubility at 18 h [2]: 0.9 µM (≈ 0.437 µg/mL)
IC50 (DCN1-like protein 1): 10 µM

Papp at 10 µM [1]: 700 ×10⁻⁶ cm/s
solubility at 18 h [2]: 85 µM (≈ 35.7 µg/mL)
SMILES: CCCN1CCC(N(Cc2ccncc2)C(=O)Nc2cccc(C(F)(F)F)c2)CC1

SMILES: O=C(Nc1cccc(C(F)(F)F)c1)N(Cc1ccccc1)C1CCN(Cc2c[nH]cn2)CC1
Papp at 10 µM [1]: 50 ×10⁻⁶ cm/s
solubility at 18 h [2]: 110 µM (≈ 50.3 µg/mL)
IC50 (DCN1-like protein 1): 5.9 µM

SMILES: O=C(Nc1ccc2c(c1)OCO2)NC1CCN(Cc2ccccc2)CC1
IC50 (DCN1-like protein 1): > 67 µM

SMILES: CCCN1CCC(N(CCOC)C(=O)Nc2cccc(C(F)(F)F)c2)CC1
permeability [1]: 1600 ×10⁻⁶ cm/s
solubility at 18 h [2]: 64 µM (≈ 24.8 µg/mL)
IC50 (DCN1-like protein 1): 21 µM

SMILES: O=C(Nc1cccc(I)c1)NC1CCN(Cc2ccccc2)CC1
IC50 (DCN1-like protein 1): > 67 µM

SMILES: CCCN1CCC(N(CCC)C(=O)Nc2cccc(C(F)(F)F)c2)CC1
permeability [1]: 1600 ×10⁻⁶ cm/s
solubility at 18 h [2]: 61 µM (≈ 22.7 µg/mL)
IC50 (DCN1-like protein 1): 10 µM

SMILES: CC(C)CCN1CCC(N(Cc2ccccc2)C(=O)Nc2cccc(C(F)(F)F)c2)CC1
Papp at 10 µM [1]: > 2200 ×10⁻⁶ cm/s
solubility at 18 h [2]: 60 µM (≈ 26.9 µg/mL)
IC50 (DCN1-like protein 1): 0.79 µM

Papp at 10 µM [1]: > 2200 ×10⁻⁶ cm/s
solubility at 18 h [2]: 14 µM (≈ 5.48 µg/mL)
SMILES: Cc1ccc(CN2CCC(NC(=O)Nc3cccc(C(F)(F)F)c3)CC2)cc1

IC50 (DCN1-like protein 1): 12 µM
SMILES: CC(=O)O[C@H]1CN(Cc2ccccc2)CC[C@@H]1NC(=O)Nc1cccc(C(F)(F)F)c1
